Assay outcomes from PubChem.
SR-BI DiI inh – inhibitors of mouse SR-BI mediated HDL lipid uptake. Q61009. ldlA[mSR-BI] CHO cells, DiI-HDL uptake fluorescence, 3 h. inhibition, % at 12.5 µM. hit rate 0.96% among 320,000. AID 488896;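 active means mean replicate inhibition of at least 70% and a set share of replicates each scoring 70 or more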;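 further: 0% = median of neutral control wells and 100% = median of positive control wells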
dFosB act-1 – enhances mouse delta FosB homodimer DNA binding | P13346 | purified delta FosB, TAMRA-CDK5 oligo fluorescence polarization; percent of positive-control signal above neutral wells | activation, % at 25 µM | hit rate 0.99% among 340,000;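 active means mean activation above about 17%, with every replicate also reaching it, limit read from the data, passing the limit was not always enough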
CDK5 inh – blocks human CDK5/p35 kinase activity; Q00535+Q15078; Recombinant CDK5/p35, ADP-Glo luminescence, 60 min; inhibition, % at 10 µM; hit rate 0.01% among 330,000;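 active means highest replicate inhibition of at least 50% and at least 75% of replicates reaching 50%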;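 further: plate controls were DMSO neutral control for no effect and GW8510 at 10 µM for full effect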
Target sequence (Q00535 whole entry, looked up): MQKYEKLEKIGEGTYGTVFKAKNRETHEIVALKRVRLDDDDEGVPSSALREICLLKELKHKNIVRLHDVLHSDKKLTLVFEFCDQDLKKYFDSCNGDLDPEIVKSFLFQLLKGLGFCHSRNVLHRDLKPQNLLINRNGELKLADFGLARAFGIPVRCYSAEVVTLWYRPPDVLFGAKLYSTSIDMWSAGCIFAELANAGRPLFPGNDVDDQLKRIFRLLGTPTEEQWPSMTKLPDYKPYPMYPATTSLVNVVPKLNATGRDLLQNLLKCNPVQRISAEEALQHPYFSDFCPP
Target sequence (Q15078 whole entry, looked up): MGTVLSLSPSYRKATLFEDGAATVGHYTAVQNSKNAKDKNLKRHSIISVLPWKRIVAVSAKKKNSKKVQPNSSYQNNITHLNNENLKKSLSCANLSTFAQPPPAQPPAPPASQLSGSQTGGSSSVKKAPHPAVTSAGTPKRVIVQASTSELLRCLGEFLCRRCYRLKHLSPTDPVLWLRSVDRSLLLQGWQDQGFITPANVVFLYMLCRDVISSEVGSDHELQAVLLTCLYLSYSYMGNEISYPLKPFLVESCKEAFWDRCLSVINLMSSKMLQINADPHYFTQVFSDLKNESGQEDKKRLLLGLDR
SR-BI DiI-HDL act – enhances SR-BI lipid uptake from DiI-HDL; AID 504775; CHO ldlA[mSR-BI] cells, DiI-HDL uptake fluorescence, 3 h; 100 = double the neutral-control signal; hit rate 0.096% among 320,000; activation, % at 12.5 µM;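 active means mean replicate activation of at least 60% and every replicate at or above 60%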;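 further: 0% = median plate neutral-control signal and 100% = twice that signal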
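System: LDL receptor-deficient CHO ldlA cells overexpressing murine SR-BI | Timing: 3 h uptake period with compound, 37 °C | Medium: HEPES-buffered (25 mM, pH 7.4) F12 plus 0.5% BSA | Dosing: Single-point compound dose | Signal: Bottom-read fluorescence, 550/595 nm | Read-out: Retained DiI signal reflecting DiI-HDL uptake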
PKA-R1A act – activators of PKA-R1A complex | hit rate 0.083% among 340,000 | P00514+P68181 | activation, % at 11.4 µM | PKA-R1A dissociation, Cy5-IP20 fluorescence polarization; scaled: DMSO 0%, 113 µM cGMP 100% | AID 504707;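 active means percent activation above the mean of all tested compounds plus 3 SD, cut at about 19% in these data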;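 further: higher means more PKAc released from R1A so a rise in polarization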
PKA-R2B act – PKA-R2B complex activation; P22694+P31323; PKA-R2B holoenzyme dissociation, Cy5-IP20 fluorescence polarization; R2B truncated from residue 108, S112A mutant; 0% DMSO only, 100% 113 µM cGMP; activation, % at 11.4 µM; hit rate 0.079% among 340,000; AID 504700;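 active means activation above a cutoff set at the mean over all compounds plus 3 SD, cut at about 18% in these data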;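 further: higher means more holoenzyme dissociation and a rise in polarization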
dFosB act-2 – activators of mouse delta FosB homodimer DNA binding. shares compounds with dFosB act-1. purified delta FosB, TAMRA-CDK5 oligo fluorescence polarization; normalised: neutral wells 0, positive control 100. activation, % at 24.9 µM. 2,400 tested, under 10 active;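 active means highest replicate activation at or above 34% and every replicate reaching that threshold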;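 further: higher polarization means more probe DNA bound by delta FosB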
Active calls of the source: *; ? = inconclusive; · = no result given. Shown are actives, neighbours in structure and some others; about 2.1% of the full set was active somewhere.

SMILES | SR-BI DiI inh | dFosB act-1 | CDK5 inh | SR-BI DiI-HDL act | PKA-R1A act | PKA-R2B act | dFosB act-2
Cc1ccc(NC(=O)c2cc(-c3ccc4c(c3)OCO4)on2)cc1 | -26 | 18* | 1 | 26 | 0 | -1 | 3
Cc1onc(-c2ccccc2)c1C(=O)NNC(=O)c1ccccc1Br | -1 | -8 | -2 | 1 | 12 | -9 | ·
CS(=O)CC(O)(c1ccc(F)cc1)C1CC1 (configuration not stated) | · | · | · | · | -2 | -5 | ·
Cc1ccc(C)c(OCc2cc(C(=O)NC3CCN(Cc4ccccc4)CC3)no2)c1 | 32 | 22* | · | -32 | -2 | -5 | 4
O=C(Nc1ccc(-c2nc3ccc(NC(=O)c4cccs4)cc3[nH]2)cc1)c1cccs1 | 20 | 47* | 1 | -20 | -4 | 2 | -1
COCCn1c(SC(C)C(=O)NCC2CCCO2)nc2sc3c(c2c1=O)CCC3 (configuration not stated) | 15 | 3 | 2 | -15 | -5 | 7 | ·
COc1ccc(-n2c(=O)c3c4c(sc3n(CC(N)=O)c2=O)CCCCC4)cc1 | -16 | 30* | 2 | 16 | 5 | -14 | -1
O=C(COC(=O)c1cc[n+]([O-])cc1)Nc1cc([N+](=O)[O-])ccc1Cl | -3 | -2 | -3 | 3 | -7 | 6 | ·
CCOC(=O)CC1C(=O)NCCN1C(=S)NC(=O)c1ccc(C)c(Br)c1 (configuration not stated) | · | · | · | · | 0 | -6 | ·
Cc1cc(C)c(NC(=O)Cn2c(=O)c3cccn3c3ccccc32)c(C)c1 | 0 | 39* | -1 | 0 | -5 | -4 | 3
CCCn1c(SCC(=O)NC(C)c2ccccc2)n[nH]c1=O (configuration not stated) | -9 | 5 | 0 | 9 | 6 | 1 | ·
Cc1ccc(Cl)cc1NC(=O)c1ccccc1OCC(=O)Nc1ccc(Cl)cc1 | 56 | 33* | 0 | -56 | -5 | 4 | 3
C[C@H](NC(=O)C1CCN(S(=O)(=O)c2ccccc2)CC1)C(=O)NCc1cccnc1 | · | · | · | · | 0 | 3 | ·
CCOc1ccc(NS(=O)(=O)c2ccc(C(=O)NCC(c3ccc(OC)cc3)N3CCCC3)cc2)cc1 (configuration not stated) | -4 | 24* | 0 | 4 | 13 | 10 | 6
COCCCNC(=O)c1cc2cc(Br)ccc2oc1=O | -15 | 7 | -1 | 15 | -13 | -6 | ·
CCN1C(=S)N[C@@H](c2cccs2)C(C(=O)OC)=C1C | 7 | -1 | 1 | -7 | -1 | -27 | ·
CSCC[C@H](NC(=O)c1ccc(Cl)c([N+](=O)[O-])c1)c1nc2ccccc2[nH]1 | -5 | -7 | 0 | 5 | -9 | -10 | ·
Cc1c(NS(=O)(=O)c2cccc(C(=O)Nc3cccc(F)c3)c2)c(=O)n(-c2ccccc2)n1C | 14 | -13 | 1 | -14 | -11 | -13 | ·
NC(=O)c1ccc(NC(=O)COC(=O)/C=C/c2ccc3c(c2)OCO3)cc1 | · | 24* | 2 | · | 4 | -12 | 2
Cc1ccc(Nc2nc(N)nc(CSc3ncccn3)n2)cc1 | 7 | -3 | -1 | -7 | 5 | -11 | ·
O=C(Nc1cccnc1Cl)c1cc(-c2cccc(O)c2)on1 | 0 | 55* | 1 | 0 | -3 | 3 | 8
CN(CC(=O)Nc1cccc(Cl)c1)S(=O)(=O)c1ccc2c(c1)n(C)c(=O)c(=O)n2C | 8 | 46* | -2 | -8 | -6 | -7 | 0
Cc1nc(NC(=S)NC(=O)c2cncc(Br)c2)ccc1Br | 7 | 21* | -1 | -7 | 4 | 5 | 1
Cc1ccccc1Cn1c(=O)n(CCC(=O)NCc2ccc3c(c2)OCO3)c(=O)c2ccccc21 | -5 | 60* | · | 5 | 2 | 1 | -1
COC(=O)Nc1ccc(S(=O)(=O)NNC(=O)c2c(O)c3ccccc3n(C)c2=O)cc1 | -11 | 41* | -1 | 11 | 2 | -6 | 0
SMILES | SR-BI DiI inh | dFosB act-1 | CDK5 inh | SR-BI DiI-HDL act | PKA-R1A act | PKA-R2B act | dFosB act-2
CC(C)(C)OC(=O)NCCCCCNC(=O)c1[nH]cnc1C(=O)Nc1ccon1 | -10 | -1 | 1 | 10 | -1 | 2 | ·
Cc1nn(C2CCS(=O)(=O)C2)c(C)c1CN(C)C(=O)c1ccccc1 (configuration not stated) | -2 | -3 | 1 | 2 | -13 | 3 | ·
O=C(N/N=C/c1ccc(F)cc1)c1cc(-c2ccc3c(c2)OCO3)n[nH]1 | 3 | 29* | 1 | -3 | -2 | 7 | -2
COc1ccc(/C=N\NC(=O)c2ccc(-c3ccccc3)cc2)cc1COC(C)=O | 59 | 34* | -2 | -59 | -2 | 0 | -5
CC(=O)c1sc(NC(=O)C2CCCN2S(=O)(=O)c2ccccc2F)nc1C (configuration not stated) | 2 | 21* | 1 | -2 | -18 | -5 | 0
CCOC(=O)c1c(C)[nH]c(C(=O)OC(C)C(=O)NC2CCCCC2C)c1C (configuration not stated) | 13 | 49* | 0 | -13 | -6 | -5 | 4
O=C(CN1C(=O)S/C(=C\c2ccccc2)C1=O)NNC(=O)c1ccccc1O | 4 | 48* | -2 | -4 | 4 | 2 | 4
CC1CCC(C(=O)NC(C(=O)NCCc2ccc(S(N)(=O)=O)cc2)C(C)C)CC1 (configuration not stated) | 4 | 21* | -1 | -4 | -4 | 1 | 5
COc1ccc(Cl)cc1C(=O)NNC(=O)C1CCCO1 (configuration not stated) | 19 | 5 | 2 | -19 | 7 | -2 | ·
O=C(N/N=C/c1cccc(O)c1)c1ccc(COc2cccc3cccnc23)cc1 | 37 | 33* | -3 | -37 | 6 | -2 | 0
CSc1ncc2[nH]c(C(O)c3ccccc3)nc2n1 (configuration not stated) | 3 | 2 | 0 | -3 | 4 | -1 | ·
CN(C)CCCNC(=O)C1(O)c2cc(Br)ccc2NC(=O)N1c1c(F)cccc1F (configuration not stated) | -27 | 3 | 3 | 27 | -3 | 4 | ·
CC1CCc2sc(C(=O)NC3CCN(Cc4ccccc4)CC3)cc2C1 (configuration not stated) | 44 | -14 | 1 | -44 | 1 | -5 | ·
COc1ccccc1C=NN=C(N)C(N)=NN=Cc1ccccc1OC | 52 | 70* | -1 | -52 | -8 | 2 | ?
CN(C)c1ccc(S(=O)(=O)NCC(=O)NCCC2=CCCCC2)cc1[N+](=O)[O-] | -22 | -5 | -1 | 22 | 2 | -4 | ·
